Reference: ChEMBL document CHEMBL2417383, “Assay platform for clinically relevant metallo-β-lactamases” (J Med Chem, 2013)
Blank lines part the entries; values can stand above or below the compound they belong to.

What was measured:
[1] = Inhibition of recombinant SPM-1 (unknown origin) expressed in Escherichia coli BL21 (DE3) cells using FC4 as substrate assessed as residual activity at 1 mM preincubated for 10 mins prior to substrate addition by fluorescence-based assay relative to control
Procedure, shortened: (§1)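 Mature SPM-1, E. coli codon-optimized, with N-terminal His6 tag cleavable by 3C protease, was expressed from pOPINF in E. coli BL21(DE3) pLysS in 2TY and purified to >95%. […] Fluorescence was read at λex 380/λem 460 nm and residual activity calculated.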

[2] = test system: BL21-DE3; test: Inhibition of recombinant SPM-1 (unknown origin) expressed in Escherichia coli BL21 (DE3) cells using FC4 as substrate assessed as residual activity at 200 uM preincubated for 10 mins prior to substrate addition by fluorescence-based assay relative to control; procedure, shortened: as §1
[3] = test system: BL21-DE3
[4] = test system: BL21-DE3; remark: listed apart in the source
[5] = test system: BL21-DE3; remark: listed apart in the source
[6] = test system: BL21-DE3; remark: listed apart in the source
[7] = test system: BL21-DE3; remark: listed apart in the source
[8] = Chemical stability of the compound in buffer assessed as compound hydrolysis after 8 hrs; format: physicochemical
Procedure, shortened: (§2)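 Substrate autohydrolysis was followed in aqueous assay buffer at room temperature over time, up to at least 8 h.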

[9] = Chemical stability of the compound in aqueous solution; format: physicochemical; conditions: buffer; procedure, shortened: as §2

Structure (SMILES): O=C(O)C[C@@H](NC(=O)c1nc(Cl)c2ccccc2c1O)C(=O)O
Activity [1]: < 5%

Structure (SMILES): O=C(O)CC[C@H](NC(=O)c1nc(Cl)c2ccccc2c1O)C(=O)O
Activity [1]: < 5%

Structure (SMILES): CC(C)[C@H](NC(=O)c1nc(Cl)c2ccccc2c1O)C(=O)O
Activity [1]: 16%

Structure (SMILES): CC(C)C[C@H](NC(=O)c1nc(Cl)c2ccccc2c1O)C(=O)O
Activity [1]: < 5%
Activity [2]: 26%

Structure (SMILES): CC(C)C[C@@H](NC(=O)c1nc(Cl)c2ccccc2c1O)C(=O)O
Activity [1]: < 5%
Activity [2]: 32%

Km [3]: 8.8 µM
Km [4]: 7.2 µM
Km [5]: 55.7 µM
Km [6]: 16 µM
Km [7]: 8.1 µM
Structure (SMILES): O=C(Cc1cccs1)N[C@@H]1C(=O)N2C(C(=O)O)=C(/C=C/c3ccc([N+](=O)[O-])cc3[N+](=O)[O-])CS[C@H]12
kcat [3]: 25.3 s⁻¹
kcat [4]: 226 s⁻¹
kcat [5]: 2790 s⁻¹
kcat [6]: 0.7 s⁻¹
kcat [7]: 14.9 s⁻¹

Stability [8]: Stable
Stability [9]: Stable
Structure (SMILES): O=C(Cc1ccccc1)N[C@@H]1C(=O)N2C(C(=O)O)=C(COc3ccc4ccc(=O)oc4c3)C[S+]([O-])[C@H]12 (stereo partly specified)

Structure (SMILES): O=C(O)C[C@H](NC(=O)c1nc(Cl)c2ccccc2c1O)C(=O)O
Activity [1]: < 5%

Structure (SMILES): O=C(O)CC[C@@H](NC(=O)c1nc(Cl)c2ccccc2c1O)C(=O)O
Activity [1]: < 5%

Structure (SMILES): CC(C)[C@@H](NC(=O)c1nc(Cl)c2ccccc2c1O)C(=O)O
Activity [1]: 16%

Stability [8]: Stable
Stability [9]: Stable
Structure (SMILES): O=C(Cc1ccccc1)N[C@@H]1C(=O)N2C(C(=O)O)=C(COc3ccc4ccc(=O)oc4c3)CS(=O)(=O)[C@H]12

Structure (SMILES): O=C(N[C@@H](Cc1c[nH]c2ccccc12)C(=O)O)c1nc(Cl)c2ccccc2c1O
Activity [1]: < 5%

Structure (SMILES): O=C(N[C@H](Cc1c[nH]c2ccccc12)C(=O)O)c1nc(Cl)c2ccccc2c1O
Activity [1]: < 5%
